Data as given in ChEMBL document CHEMBL3421610, “Antimalarial activity of 4-amidinoquinoline and 10-amidinobenzonaphthyridine derivatives” (J Med Chem, 2015).
Values after ≈ are worked out from the molar mass of the structure shown. Active and inactive are the calls of the source. The calls are words filed in the database; no cut-off is given here.

Experiments:
[1] = test system: Plasmodium berghei; assay: Antimalarial activity against erythrocytic stage of chloroquine resistant Plasmodium berghei ANKA infected in mouse assessed as cure rate at 120 mg/kg, po qd administered on day 3, 4 and 5 post infection measured 3 times per week for 30 days, starting from day 3 by Thompson test; format: functional, organism-based; set-up: dose 120 mg/kg
How it was run: (§1)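 Male mice of 16-20 g inoculated intraperitoneally with 5 x 10^6 erythrocytes infected with CQ-resistant P. berghei ANKA. Drug given orally as a suspension once daily on days 3, 4 and 5 post-infection, five mice per dose. Blood films from day 3, three times weekly for 30 days. Cure means parasite-negative on day 30 or surviving 30 days. Mice losing >20% body weight sacrificed.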

[2] = test system: Mus musculus; assay: Toxicity in mouse infected with erythrocytic stage of chloroquine resistant Plasmodium berghei ANKA up to 160 mg/kg, po qd administered on day 3, 4 and 5 post infection measured over 30 days; format: organism-based, Erythrocyte; set-up: dose 160 mg/kg, route oral; settings: in vivo, 720 h
How it was run: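 Male mice of 16-20 g infected intraperitoneally with CQ-resistant P. berghei ANKA (5 x 10^6 infected erythrocytes). Oral dosing once daily on days 3-5, five mice per group. Animals followed for 30 days by blood films; mice losing >20% body weight sacrificed.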

[3] = test system: Plasmodium berghei; assay: Antimalarial activity against erythrocytic stage of chloroquine resistant Plasmodium berghei ANKA infected in mouse assessed as cure rate at 60 mg/kg, po qd administered on day 3, 4 and 5 post infection measured 3 times per week for 30 days, starting from day 3 by Thompson test; format: functional, organism-based; set-up: dose 60 mg/kg; how it was run: as §1
[4] = test system: HepG2; assay: Cytotoxicity against human HepG2 cells after 48 hrs by MTT assay; format: cell-based; settings: HepG2, 48 h
How it was run: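 HepG2 cells in supplemented MEM, plated at 9570 cells/well in 384-well format and incubated overnight at 37 °C, 5% CO2. Twelve duplicate 1.6-fold dilutions, 57–10,000 ng/ml, incubated 48 h. MTT added for 1 h at room temperature in the dark, formazan dissolved in acidified isopropanol, absorbance read. IC50 by sigmoidal variable-slope nonlinear regression; tryptanthrin control.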

[5] = Half life in human liver microsomes at 1 uM by LC/MS analysis; format: ADME
How it was run: (§2)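 Compound at 1 µM final, diluted from […], with 0.5 mg/mL pooled human or mouse liver microsomes, NADP, MgCl2 and 0.1 M PBS pH 7.4. Reaction started with 1 U/mL G6PD and shaken at 37 °C. Aliquots quenched in cold acetonitrile at 0, 10, 20, 30 and 60 min and quantified by LC/MS. Half-life from log plot of total ion chromatogram area remaining.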

[6] = test system: Plasmodium falciparum; assay: Antimalarial activity against chloroquine-sensitive Plasmodium falciparum D6 assessed as growth inhibition after 18 hrs by [3H]-hypoxanthine uptake assay; format: functional, organism-based
How it was run: (§3)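 P. falciparum clones D6, W2 and TM91C235; modified semiautomated microdilution. Compounds in DMSO, diluted in RPMI 1640 with 10% human plasma, tested over (1.56-100) x 10^-9 M; final DMSO 0.25-0.5%. Inoculum 0.5% parasitemia, 1% hematocrit. 24 h incubation, then [3H]-hypoxanthine added, further 18 h. Harvested and read by scintillation counting; IC50 by nonlinear regression.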

[7] = test system: Plasmodium falciparum; assay: Antimalarial activity against chloroquine-resistant Plasmodium falciparum W2 assessed as growth inhibition after 18 hrs by [3H]-hypoxanthine uptake assay; format: functional, organism-based; how it was run: as §3
[8] = test system: Plasmodium falciparum; assay: Antimalarial activity against chloroquine-resistant Plasmodium falciparum C235 assessed as growth inhibition after 18 hrs by [3H]-hypoxanthine uptake assay; format: functional, organism-based; how it was run: as §3
[9] = target: hERG (KCNH2) (Homo sapiens, UniProt Q12809); assay: Inhibition of human ERG expressed in CHL cells assessed as tail current at 10 uM after 7 mins by patch clamp assay relative to control; format: cell-based; settings: CHL cells expressing human ERG
[10] = Half life in mouse liver microsomes at 1 uM by LC/MS analysis; format: ADME; how it was run: as §2
[11] = test system: Plasmodium berghei; assay: Antimalarial activity against erythrocytic stage of chloroquine resistant Plasmodium berghei ANKA infected in mouse assessed as parasite clearance at 160 mg/kg, po qd administered on day 3, 4 and 5 post infection measured on day 2 to 7 post last dose; format: functional, organism-based; set-up: dose 160 mg/kg
How it was run: (§4)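 Male mice of 16-20 g inoculated intraperitoneally with 5 x 10^6 erythrocytes infected with CQ-resistant P. berghei ANKA. Drug given orally as a suspension once daily on days 3, 4 and 5 post-infection, five mice per dose. Parasitemia followed by blood films from day 3, three times weekly for 30 days; infected untreated mice served as negative controls.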

[12] = test system: Plasmodium berghei; assay: Antimalarial activity against erythrocytic stage of chloroquine resistant Plasmodium berghei ANKA infected in mouse assessed as cure rate at 160 mg/kg, po qd administered on day 3, 4 and 5 post infection measured 3 times per week for 30 days, starting from day 3 by Thompson test; format: functional, organism-based; set-up: dose 160 mg/kg; how it was run: as §1
[13] = test system: Salmonella typhi; assay: Mutagenicity in Salmonella typhi by Ames test; format: toxicity, organism-based; settings: salmonella enterica subsp. enterica […]
[14] = test system: Plasmodium falciparum; assay: Potency index, ratio of chloroquine IC50 to compound IC50 for chloroquine-resistant Plasmodium falciparum W2; format: functional
[15] = test system: Plasmodium berghei; assay: Antimalarial activity against erythrocytic stage of chloroquine resistant Plasmodium berghei ANKA infected in mouse assessed as cure rate at 15 mg/kg, po qd administered on day 3, 4 and 5 post infection measured 3 times per week for 30 days, starting from day 3 by Thompson test; format: functional, organism-based; set-up: dose 15 mg/kg; how it was run: as §1
[16] = AUClast in ICR mouse at 80 mg/kg, po; format: ADME, organism-based; set-up: time 0 - last, dose 80 mg/kg, route oral; settings: plasma
[17] = Cmax in ICR mouse at 80 mg/kg, po; format: ADME, organism-based; set-up: dose 80 mg/kg, route oral; settings: in vivo
How it was run: (§5)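 Male 7-week-old ICR mice, 23–28 g, given a single intragastric dose of 80 mg/kg in DD water (100 µL/20 g). Three mice per time point; whole blood taken by cardiac puncture into lithium heparin tubes and spun to plasma. Parameters come from plasma concentration–time curves of parent drug. t1/2 = ln2/kel from the log plot. AUC by linear trapezoidal rule, extrapolated to infinity; MRT = AUMC/AUC.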

[18] = Apparent volume of distribution during terminal phase in ICR mouse at 80 mg/kg, po; format: ADME, organism-based; set-up: dose 80 mg/kg, route oral; settings: in vivo, read-out: Vz/F
[19] = Mean residence time in ICR mouse at 80 mg/kg, po; format: ADME, organism-based; set-up: dose 80 mg/kg, route oral; settings: in vivo; how it was run: as §5
[20] = Elimination half life in ICR mouse at 80 mg/kg, po; format: ADME, organism-based; set-up: dose 80 mg/kg, route oral; settings: in vivo, read-out: beta t1/2 (converted); how it was run: as §5
[21] = Apparent oral clearance in ICR mouse at 80 mg/kg; format: ADME, organism-based; set-up: dose 80 mg/kg, route oral; settings: in vivo
[22] = Tmax in ICR mouse at 80 mg/kg, po; format: ADME, organism-based; set-up: dose 80 mg/kg, route oral; settings: in vivo; how it was run: as §5
[23] = AUCinfinity in ICR mouse at 80 mg/kg, po; format: ADME, organism-based; set-up: time infinity, dose 80 mg/kg, route oral; settings: plasma; how it was run: as §5
[24] = test system: Plasmodium berghei; assay: Antimalarial activity against erythrocytic stage of chloroquine resistant Plasmodium berghei ANKA infected in mouse assessed as reduction of parasitemia at 160 mg/kg, po qd administered on day 3, 4 and 5 post infection measured 2 days post last dose relative to control; format: functional; set-up: scale not given: the % may be the effect or the level left; how it was run: as §4

Sequence of hERG (KCNH2) (Q12809 whole entry): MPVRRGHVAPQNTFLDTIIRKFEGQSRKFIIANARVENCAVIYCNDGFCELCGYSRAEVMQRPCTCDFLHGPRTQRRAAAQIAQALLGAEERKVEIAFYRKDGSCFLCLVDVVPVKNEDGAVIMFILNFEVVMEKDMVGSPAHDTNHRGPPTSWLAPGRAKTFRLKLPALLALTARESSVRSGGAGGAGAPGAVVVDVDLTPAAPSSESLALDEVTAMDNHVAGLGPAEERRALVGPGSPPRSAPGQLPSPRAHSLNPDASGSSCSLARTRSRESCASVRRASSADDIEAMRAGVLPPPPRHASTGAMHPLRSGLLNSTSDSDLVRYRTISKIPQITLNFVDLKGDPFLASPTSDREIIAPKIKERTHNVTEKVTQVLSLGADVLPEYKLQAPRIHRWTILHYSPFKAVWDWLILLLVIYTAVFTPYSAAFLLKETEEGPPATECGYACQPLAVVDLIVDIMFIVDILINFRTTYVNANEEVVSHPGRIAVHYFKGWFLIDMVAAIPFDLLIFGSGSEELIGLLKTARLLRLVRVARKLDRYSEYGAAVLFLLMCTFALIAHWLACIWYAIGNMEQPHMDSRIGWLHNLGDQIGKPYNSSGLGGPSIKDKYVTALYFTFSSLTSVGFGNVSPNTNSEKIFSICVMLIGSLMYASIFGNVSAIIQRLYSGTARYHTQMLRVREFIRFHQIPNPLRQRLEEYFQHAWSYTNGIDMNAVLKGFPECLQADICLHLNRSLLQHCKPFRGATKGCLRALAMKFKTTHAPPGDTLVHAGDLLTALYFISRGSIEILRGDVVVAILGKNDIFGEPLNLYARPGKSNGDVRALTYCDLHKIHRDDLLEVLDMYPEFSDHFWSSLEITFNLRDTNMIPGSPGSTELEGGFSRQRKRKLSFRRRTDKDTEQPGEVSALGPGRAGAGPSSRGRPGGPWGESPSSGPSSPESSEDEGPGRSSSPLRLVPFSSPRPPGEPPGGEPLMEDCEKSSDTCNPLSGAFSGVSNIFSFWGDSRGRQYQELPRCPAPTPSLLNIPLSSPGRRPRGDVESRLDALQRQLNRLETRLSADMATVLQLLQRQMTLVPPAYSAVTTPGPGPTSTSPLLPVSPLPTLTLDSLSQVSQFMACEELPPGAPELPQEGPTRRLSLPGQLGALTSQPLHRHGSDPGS

| Structure (SMILES) | Activity [1] | Activity [2] | IC50 [4] | half-life at 1 µM [5] | IC50 [6] | IC50 [7] | IC50 [8] | inhibition at 7 min, 10 µM [9] | half-life at 1 µM [10] | Activity [12] | further results |
| --- | --- | --- | --- | --- | --- | --- | --- | --- | --- | --- | --- |
| COc1ccc2nc3cc(Cl)ccc3c(N/C(=N/CCCN(C)C)c3ccccc3)c2n1 | Active | Non-toxic | 5.78 µg/mL (≈ 12.9 µM) | 18 min | 1.8 nM | 1.98 nM | 1.7 nM | 48.9% | 44 min |  | Activity [3]: Active |
| C/C(=N/c1ccnc2cc(Cl)ccc12)NC1CCN(Cc2ccccc2)CC1 |  | Non-toxic | 8.07 µg/mL (≈ 20.5 µM) | > 60 min | 56 nM | 199 nM | 87 nM |  | > 60 min | inactive | Activity [11]: Active |
| CN(C)CCCN/C(=N\c1ccnc2cc(Cl)ccc12)c1ccc(Cl)cc1 |  |  | 1.93 µg/mL (≈ 4.8 µM) | 48 min | 2 nM | 2.9 nM | 1.1 nM | 115% | 35 min |  | Activity [13]: Non-toxic |
| CN(C)CCCN/C(=N\c1ccnc2cc(Cl)ccc12)c1ccccc1 |  |  | 5.13 µg/mL (≈ 14 µM) | > 60 min | 2.1 nM | 9.2 nM | 3.4 nM | 90.6% | 52 min |  | Activity [13]: Non-toxic; Ratio IC50 [14]: 50 |
| CCN(CC)CCC/N=C(\C)Nc1c2ccc(Cl)cc2nc2ccc(OC)nc12 | Active | Non-toxic | 2.06 µg/mL (≈ 4.97 µM) | 33 min | 17.6 nM | 41 nM | 26.6 nM | 100% | 29 min |  |  |
| CCN(CC)CCCN/C(=N\c1ccnc2cc(Cl)ccc12)c1ccccc1 |  |  | 5.08 µg/mL (≈ 12.9 µM) | 21 min | 1.8 nM | 7.2 nM | 3.3 nM | 100% | 16 min |  | Ratio IC50 [14]: 50 |
| CCN(CC)CC(C)(C)C/N=C(/Nc1c2ccc(Cl)cc2nc2ccc(OC)nc12)c1ccccc1 |  | Non-toxic | > 24.2 µg/mL | > 60 min | 21.8 nM | 61 nM | 29.7 nM | 10% | > 60 min |  | Activity [15]: Active; Activity [3]: Active |
| CCN(CC)CCCN/C(=N\c1ccnc2cc(Cl)ccc12)C(C)C |  | Non-toxic | > 24.2 µg/mL | > 60 min | 22 nM | 42 nM | 25.8 nM |  | > 60 min | Active | AUC(0-t) [16]: 3510 ng·h/mL; Cmax [17]: 696 ng/mL; Vd/F [18]: 214 L/kg; MRT [19]: 458 min; half-life [20]: 6.66 h; CL/F [21]: 371 mL/min/kg; Tmax [22]: 30 min; AUC(0-inf) [23]: 3620 ng·h/mL |
| COc1ccc2nc3cc(Cl)ccc3c(N/C(=N/CCCN(C)C)c3ccc(Cl)cc3)c2n1 |  | Non-toxic | 2.51 µg/mL (≈ 5.2 µM) | 32 min | 2.8 nM | 6.6 nM | 4.3 nM | 77% | > 60 min |  | Activity [13]: Non-toxic; Activity [15]: Active; Activity [3]: Active |
| C/C(=N/c1ccnc2cc(Cl)ccc12)NCCCN1CCCCC1 |  | Non-toxic | 23.3 µg/mL (≈ 67.5 µM) | > 60 min | 25 nM | 36 nM | 14 nM | 27.7% | 25 min | inactive | Activity [24]: 95.4% |
| C/C(=N/c1ccnc2cc(Cl)ccc12)NCCCCN1CCCCC1 |  | Non-toxic | 9.81 µg/mL (≈ 27.3 µM) | > 60 min | 62 nM | 126 nM | 64 nM |  | > 60 min | inactive | Activity [11]: Active |
| COc1ccc2nc3cc(Cl)ccc3c(N/C(=N/CCCN3CCCCC3)c3ccccc3)c2n1 | Active | Non-toxic | 2.56 µg/mL (≈ 5.25 µM) | 9 min | 5.1 nM | 3.3 nM | 4.3 nM | 80% | 12 min |  |  |
| CCN(CC)CCC/N=C(\C)N(CCCN(CC)CC)c1c2ccc(Cl)cc2nc2ccc(OC)nc12 | Active | Non-toxic | 3.04 µg/mL (≈ 5.78 µM) | > 60 min | 1.3 nM | 9.5 nM | 5.1 nM | 13.8% | > 60 min |  | AUC(0-t) [16]: 4930 ng·h/mL; Activity [13]: Non-toxic; Cmax [17]: 222 ng/mL; Vd/F [18]: 610 L/kg; MRT [19]: 1330 min; Activity [3]: Active; half-life [20]: 47.5 h; CL/F [21]: 150 mL/min/kg; Tmax [22]: 120 min; AUC(0-inf) [23]: 8950 ng·h/mL |
| CC(C)/C(=N/c1ccnc2cc(Cl)ccc12)NCCCCN1CCCCC1 | Active | Non-toxic | 5.71 µg/mL (≈ 14.8 µM) | 29 min | 7.5 nM | 18.6 nM | 12 nM | 33% | 31 min |  |  |
| CCN(CC)CCCCN/C(C)=N\c1ccnc2cc(Cl)ccc12 |  | Non-toxic | 2.68 µg/mL (≈ 7.73 µM) | > 60 min | 24.9 nM | 98.3 nM | 26 nM |  | > 60 min | inactive | Activity [11]: Active |
| C/C(=N/c1ccnc2cc(Cl)ccc12)NC1CCN(C(C)C)CC1 |  | Non-toxic | 5.71 µg/mL (≈ 16.6 µM) | > 60 min | 108 nM | 166 nM | 134 nM |  | > 60 min | inactive | Activity [11]: Active |
